From PubChem
This is a sample that favours compounds with a hit; in the whole collection about 1.6% have one here.
LANA-H2A inh – blockers of LANA interaction with H2A/H2B – biochemical, FP readout, HTS, primary screen; cell-free LANA-H2A/H2B peptide, fluorescence polarization; AID 2629, 2010; inhibition, % (no concentration beside the values); Protein LANA1 (Human herpesvirus 8 type P (isolate GK18)), Q9QR71; 320,000 tested, 0.6% active; in the data active = inhibition mostly above about 10%, no sharp cut-off; inactive = mostly below about 6.7%
Arr AP2 block – inhibitors of beta-arrestin/AP2 binding, primary screen, biochemical, GPCR trafficking, flow cytometry. beta-arrestin 1 C-terminal peptide binding to AP2 beta2-adaptin appendage (human). FITC-arrestin peptide / GST-AP2 beads; AP2 beta2 appendage carries R879A mutation. inhibition, % at 10 µM. 340,000 tested, 0.31% active. AID 504490, 2011;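 active = inhibition above a set limit, near 3 SD of compounds lacking own fluorescence, cut at about 54% in these data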;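 note: plate controls were DMSO wells for no effect and 5 µM unlabelled arrestin peptide for full effect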
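System: GST-AP2 R879A glutathione beads | Also added: FITC-arrestin peptide, 50 nM | Times: 12 min plus 1 h, RT | Signal: Bead flow cytometry, FITC channel | Buffer or medium: PBS with 0.05% Tween 20 and 0.1% BSA | Read-out basis: Percent drop in bead-associated FITC signal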
HDAC3 inhib – HDAC3 deacetylase inhibitors, primary screen, biochemical, fluorescence, cell-free homogeneous. recombinant HDAC3, fluorogenic peptide/trypsin coupled. Histone deacetylase 3 (Homo sapiens), O15379. 320,000 tested, 0.15% active. inhibition, % at 8.3 µM; in the data active = inhibition above about 26%, passing the limit was not always enough
Target sequence (O15379 whole entry, looked up): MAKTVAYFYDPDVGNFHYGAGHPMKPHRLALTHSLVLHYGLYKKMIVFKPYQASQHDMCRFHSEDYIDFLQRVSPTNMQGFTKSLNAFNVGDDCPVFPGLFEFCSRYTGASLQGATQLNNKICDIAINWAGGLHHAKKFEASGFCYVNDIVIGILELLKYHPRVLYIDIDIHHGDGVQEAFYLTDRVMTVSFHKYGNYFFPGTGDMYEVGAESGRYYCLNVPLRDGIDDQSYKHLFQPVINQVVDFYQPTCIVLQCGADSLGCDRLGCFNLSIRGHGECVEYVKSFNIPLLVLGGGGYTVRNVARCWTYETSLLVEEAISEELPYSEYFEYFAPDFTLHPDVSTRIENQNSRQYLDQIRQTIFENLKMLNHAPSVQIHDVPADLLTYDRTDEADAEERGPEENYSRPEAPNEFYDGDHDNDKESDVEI
T cell modulator – modulators of CD8 T cell-vesicle binding, primary screen, mouse 2C CD8+ T cells, flow cytometry; 2C CD8+ T cell-vesicle binding; hits give low values; response (vesicle binding), % at 7 µM; 330,000 tested, 0.068% active;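 active = response, share of CD8 T cells binding vesicles, and their 90th percentile fluorescence all below set limits, cut at about 80% in these data, passing the limit was not always enough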;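 note: values below 100% mean blocked vesicle binding to the CD8+ T cells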
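System: murine 2C transgenic CD8+ T lymphocytes; also added: QL9-loaded Drosophila micro-vesicles; times: binding 1.5 h at 37 °C; measured by: flow cytometry, PE anti-B7-1 (FL2) versus Alexa647 anti-CD8 (FL8), PFA-fixed; control set: Peptide-free naked vesicles (low) and QL9 vesicles with 0.7% DMSO vehicle (high)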
GASC-1 inh – inhibitors of GASC-1 histone demethylase, primary screen, biochemical, fluorescence, DELFIA europium; Lysine-specific demethylase 4C (Homo sapiens), Q9H3R0; GST-JMJD2C(1-420) H3K9me3 demethylation; inhibition, % at 2.35 µM; 330,000 tested, 0.069% active; AID 2099, 2009;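 active = more than half of a compound's replicate wells show inhibition beyond 50%, single wells judged on their own value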;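 note: signal counts dimethyl H3K9 product captured on neutravidin plate; 0% = median of DMSO wells and 100% = 0.3 times that DMSO median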
Pemphigus Ab inh – inhibitors of pemphigus antibody binding to DSG3, primary screen, biochemical, bead-based, flow cytometry, scFv-GFP | Desmoglein-3 (Homo sapiens), P32926 | DSG3-coupled beads, scFv-anti-DSG3-GFP binding; hits give low values | binding (percent of control), % at 10 µM | 310,000 tested, 0.48% active;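 active = binding more than 3 SD below its plate's average and above zero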;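 note: hits lower antibody fragment binding to DSG3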
The depositor's hits bear a star; nt = no result shown; + = active, no number.

SMILES	LANA-H2A inh	Arr AP2 block	HDAC3 inhib	T cell modulator	GASC-1 inh	Pemphigus Ab inh
COc1ccc(C(=O)Cc2nnc(C)s2)cc1	1	2	-7	163	11	97
Cc1ccc2cc(-c3noc(C4CCCO4)n3)c(=O)[nH]c2c1 (stereo not drawn)	-1	-5	-6	365	2	98
O=C(CNC(=O)c1ccc(Cl)cc1)NC(CO)c1ccccc1 (stereo not drawn)	3	-10	-3	225	-23	92
Cn1c(N2CCOCC2)nc2c1c(=O)n(Cc1ccc(Cl)c(Cl)c1)c(=O)n2C	-3	-3	1	286	3	nt
O=C(Cc1cccc([N+](=O)[O-])c1)Nc1ccc(C(=O)N2CCCCC2)cc1	-2	-6	2	170	-1	97
CCOC(=O)c1cc(-c2ccc(/C=C3/C(=O)N(c4ccc(C(=O)O)cc4)N=C3C)o2)ccc1Cl	4	-1	-4	235	4	63*
O=C(CN(Cc1ccccc1)S(=O)(=O)c1ccc(Br)cc1)NCC1CCCO1 (stereo not drawn)	3	0	1	329	17	112
CCOc1ccc(S(=O)(=O)N2CCOCC2)cc1NC(=O)CN1C(=O)NC2(CCCCC2)C1=O	24*	10	-2	158	0	97
O=C(NC1CC2CCCC(C1)N2C(=O)NCc1ccccc1)C1CC1 (stereo not drawn)	11	20	6	434	-7	104
O=C(NC1CCCC1)C1CC(O)CN1C(=O)Nc1ccccc1 (stereo not drawn)	2	-5	5	337	-2	nt
CCOc1ccc(N2CC(C(=O)Nc3ccccc3C(=O)NC3CC3)CC2=O)cc1 (stereo not drawn)	11	6	2	196	-5	100
CSc1nc(-c2ccccc2)cn1-c1ccc(NC(C)=O)cc1	37*	9	7	174	7	106
COc1ccc(C(=O)Nc2ccc(/C(C)=N/NC(=O)c3ccccc3O)cc2)cc1OC	nt	8	nt	212	-15	95
COc1ccc(NC(=O)Nc2ccccc2C)c(OC)c1	0	26	7	177	11	105
COc1ccc(N=C2S/C(=C\c3ccc(OCC(=O)O)cc3)C(=O)N2CCc2c[nH]c3ccccc23)cc1	nt	-3	nt	nt	2	46*
O=C1C(=Cc2ccc(Br)o2)C(=O)c2ccccc21	-3	35	9	287	-2	94*
CN(C)C1(CNC(=O)c2cccc(S(=O)(=O)NCc3ccccc3)c2)CCCCC1	1	5	-2	368	-1	104
CC(=O)Nc1ccc(OCC(=O)c2cc(C)ccc2C)cc1	19*	18	-3	369	6	76
Cc1cccc(CC(C)NC(=O)c2oc3c(F)cccc3c2C)n1 (stereo not drawn)	1	1	-2	493	0	116
O=C1CCN2C=Nc3cccc4ccc1c2c34	114*	12	-1	69	22	109
CC(C)(C)c1nnc(SCC(=O)Nc2ccc(N3CCCCC3)cc2)n1N	+	-2	4	179	-5	108
COc1cccc(CNC(=O)CCC(=O)N2CCOCC2)c1	1	4	-4	401	9	98
CN(C)C(=O)C1(c2ccccc2)CCN(S(=O)(=O)c2ccccc2)CC1	0	5	-5	339	-10	nt
CCc1ccc(S(=O)(=O)NC2CCCCNC2=O)cc1 (stereo not drawn)	-9	13	4	319	-2	76*
C=CC[C@@H](CC(=O)N(CCO)Cc1ccccc1)C(=O)NC[C@@H](OC(=O)[C@@H](CC=C)Cc1ccc(F)cc1)c1ccccc1	0	18	-8	258	-3	97
